Test results published in paper PMC10187672 (RNA, 2023).
Several values for one entry are separate records, joined by “and”; a condition that tells them apart may be missing. Equal values may be shown once. Blank lines part the entries; values can stand above or below the molecule they belong to.

Columns and labels:
[1] = target: T1, eIF4A1 (Homo sapiens, UniProt P60842); assay: Fluorescence polarization; assay type: binding; details: 10 µM compound, 1 mM AMPPNP
[2] = target: T2, eIF4A3 (Homo sapiens, UniProt P38919); assay: Fluorescence polarization; assay type: binding; details: 10 µM compound, 1 mM AMPPNP
[3] = target: T1, eIF4A1; assay: FP dissociation of preformed protein•ATP•RNA•compound complexes; assay type: binding; details: 10 µM compound, 1 mM ATP, 1000-fold molar excess unlabeled poly r(AG)8 RNA
Outline: (§1)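 Recombinant His6-tagged human protein was expressed in E. coli BL21(DE3) and Ni-NTA purified. Complexes were preformed for 30 min at RT in the dark in FP buffer (HEPES-NaOH pH 8, 0.1% DMSO) with 1.5 µM protein, 10 nM FAM-poly r(AG)8 and 1 mM ATP. DMSO reactions used 25 µM protein. After adding 10 µM unlabeled RNA, FP was read every 10 sec. Half-life came from a one-phase exponential decay fit (Y0 = 1, plateau = 0).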

[4] = target: T2, eIF4A3; assay: as above; assay type: binding; details: 10 µM compound, 1 mM ATP, 1000-fold molar excess unlabeled poly r(AG)8 RNA
Outline: as §1

[5] = test system: TCR-β minigene mRNA (NMD) in HeLa cells; assay: NMD assay, RT-qPCR of TCR-β minigene mRNA in PTC− and PTC+ HeLa cells; assay type: cell-based; details: for TCR-β mRNA levels in PTC+ cells / TCR-β mRNA levels in PTC− cells: normalized to β-actin; for TCR-β mRNA levels in PTC− cells: PTC− HeLa cells
Outline: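 HeLa cells carrying a TCR-β minigene with or without a PTC were seeded at 100,000/well and exposed to compound across a concentration series for 1 h or 5 h. Total RNA was TRIzol-extracted, and 500 ng was reverse-transcribed with oligo(dT) primer. EvaGreen qPCR followed, with TCR-β normalized to β-actin. n = 3 ± SD.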

[6] = test system: HeLa cells harboring a (TCR)-β minigene; assay: [35S]-Methionine labeling of de novo protein synthesis; assay type: cell-based; details: 1 h exposure, labeling last 15 min
Outline: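 PTC+ minigene HeLa cells were seeded at 50,000/well and treated with compound for 1 h the next day, with [35S]-Met/Cys added for the final 15 min. Cells were washed and lysed in RIPA buffer, and lysates were spotted on paper and TCA-precipitated. Radioactivity was measured by scintillation counting and normalized to total protein. n = 3 ± SD.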

[7] = test system: SC35 mRNA in 4A1^F163L/4A2^− eHAP1 cells; assay: RT-qPCR of endogenous SC35 and HPRT mRNA; assay type: cell-based; details: 5 h exposure, normalized to β-actin
Outline: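 Cells were seeded at 250,000/well and given a concentration series of compound for 5 h. Total RNA was TRIzol-extracted, and 500 ng was reverse-transcribed with oligo(dT) primer. EvaGreen qPCR measured SC35 and HPRT, normalized to β-actin and expressed as fold change versus DMSO.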

[8] = test system: Krebs-2 translation extracts; assay: In vitro translation of FF/HCV/Ren bicistronic reporter mRNAs; assay type: biochemical; details: Krebs-2 extracts, 1 h at 30°C
Outline: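 Reporter mRNAs were used at 10 ng/µL final. FLuc and RLuc activities were read by luminometry, and RLU were normalized to DMSO vehicle controls.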

[9] = test system: 4A1^F163L/4A2^− eHAP1 cells; assay: RT-qPCR of FF-4.04 and FF-4.06 reporter mRNA; assay type: cell-based; details: 5 h exposure, normalized to GAPDH, relative to DMSO
Outline: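 Cells were nucleofected with the PTC-containing or control FLuc-β-globin reporter and selected as a pool in G418 (1.6 mg/mL). They were seeded at 250,000/well and exposed to compound for 5 h. After TRIzol extraction and oligo(dT) cDNA synthesis, EvaGreen qPCR used β-globin (HBB) primers. Values were normalized to GAPDH and expressed relative to DMSO.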

[10] = test system: 4A1^F163L/4A2^− eHAP1 cells; assay: Luciferase NMD reporter assay; assay type: cell-based; details: 6 h exposure
Outline: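 Cells were transfected at 75% confluency with an FLuc-β-globin plasmid (PTC-containing or control, with or without an upstream HCV IRES) plus an HCV-IRES RLuc plasmid. The next day they were reseeded and left to recover for 24 h, then given compound for 6 h. Cells were lysed and both luciferases read by luminometry. n = 3 ± SD.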

T1 sequence (P60842 whole entry, species assumed): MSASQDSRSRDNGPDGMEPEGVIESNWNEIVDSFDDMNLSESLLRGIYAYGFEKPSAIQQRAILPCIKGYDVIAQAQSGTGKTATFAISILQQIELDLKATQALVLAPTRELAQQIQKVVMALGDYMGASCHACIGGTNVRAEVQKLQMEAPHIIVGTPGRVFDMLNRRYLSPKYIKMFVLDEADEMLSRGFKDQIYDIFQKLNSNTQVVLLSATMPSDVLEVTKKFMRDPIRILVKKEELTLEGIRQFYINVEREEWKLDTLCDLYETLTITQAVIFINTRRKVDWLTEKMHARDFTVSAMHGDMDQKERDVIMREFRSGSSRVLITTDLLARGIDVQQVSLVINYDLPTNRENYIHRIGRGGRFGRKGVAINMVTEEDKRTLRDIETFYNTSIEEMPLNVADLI
T2 sequence (P38919 whole entry, species assumed): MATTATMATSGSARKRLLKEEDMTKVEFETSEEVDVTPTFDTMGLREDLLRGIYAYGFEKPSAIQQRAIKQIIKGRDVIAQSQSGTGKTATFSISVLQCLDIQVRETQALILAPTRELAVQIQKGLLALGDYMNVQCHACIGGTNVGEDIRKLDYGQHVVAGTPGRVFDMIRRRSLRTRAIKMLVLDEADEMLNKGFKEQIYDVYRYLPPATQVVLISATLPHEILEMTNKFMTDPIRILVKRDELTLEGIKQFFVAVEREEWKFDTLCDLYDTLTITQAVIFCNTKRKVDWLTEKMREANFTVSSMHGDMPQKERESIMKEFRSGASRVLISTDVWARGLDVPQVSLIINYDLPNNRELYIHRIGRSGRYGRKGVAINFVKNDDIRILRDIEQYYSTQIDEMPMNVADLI

Compound: CC(/C=C/C(C)=C/[C@@H]1Cc2nc(cs2)[C@@H](C)C[C@@H](N)CC(=O)O[C@@H](C)C/C(C)=C/C=C\C(=O)O1)=C\CN(C)C [PatA, pateamine A]
Clamping of eIF4A1 to poly r(AG)8 RNA (ΔmP relative to DMSO) [1]: clamping was observed
Clamping of eIF4A3 to poly r(AG)8 RNA (ΔmP relative to DMSO) [2]: clamping was observed
Fitted half-life T(1/2) of eIF4A1•ATP•RNA•compound complex [3]: 1.83 h and 1.83 ± 0.0233 h
Fitted half-life T(1/2) of eIF4A3•ATP•RNA•compound complex [4]: 3.05 h and 3.05 ± 0.02 h
Increase of PTC+ mRNA levels ([5]; PTC+ HeLa cells, 1 h exposure, highest concentration tested (200 nM)): approximately threefold
Increase of PTC+ mRNA levels ([5]; PTC+ HeLa cells, 5 h exposure): 10 fold
TCR-β mRNA levels in PTC+ cells ([5]; PTC+ HeLa cells, 5 h exposure): Stabilization of TCR-β mRNA
TCR-β mRNA levels in PTC− cells ([5]; 5 h exposure): but not PTC− cells
35S-Met incorporation into proteins (translation) [6]: translation was blocked
HPRT mRNA levels [7]: not increased
SC35 mRNA levels relative to DMSO controls [7]: significant increase
Translational response of all three reporters (AG, UC, NMD 5′ leaders) [8]: equally inhibited all reporters

Compound: C[C@@H]1C[C@@H]([C@H](O)CC2CC(=O)NC(=O)C2)C(=O)[C@@H](C)C1 [CHX, cycloheximide]
TCR-β mRNA levels in PTC+ cells ([5]; PTC+ HeLa cells, 5 h exposure): significantly increased
TCR-β mRNA levels in PTC− cells ([5]; 5 h exposure): no impact
FF-4.06 (NMD reporter) mRNA levels [9]: increased
HPRT mRNA levels [7]: not increased
SC35 mRNA levels relative to DMSO controls [7]: significant increase
Translational response of all three reporters (AG, UC, NMD 5′ leaders) [8]: equally responsive

Compound: CONC(=O)[C@H]1[C@@H](O)[C@@]2(O)c3c(OC)cc(OC)cc3O[C@@]2(c2ccc(OC)cc2)[C@@H]1c1ccccc1 [CR-1-31B]
Clamping of eIF4A3 to poly r(AG)8 RNA (ΔmP relative to DMSO) [2]: able to induce clamping
Fitted half-life T(1/2) of eIF4A1•ATP•RNA•compound complex [3]: 0.833 ± 0.005 h
Fitted half-life T(1/2) of eIF4A3•ATP•RNA•compound complex [4]: 0.4 ± 0.0067 h
Effect on TCR-β minigene mRNA levels ([5]; PTC+ HeLa cells, 1 µM compound for 1 h): no significant effect
TCR-β mRNA levels in PTC+ cells ([5]; PTC+ HeLa cells, 5 h exposure): substantial stabilization
35S-Met incorporation into proteins (translation) [6]: translation was blocked
Luc expression from FF-4.04 or FF-4.06 reporters ([10]; 300 nM, both reporters): approximately twofold
RLuc expression from internal HCV/Ren control [10]: No change
Expression of HCV/FF-4.04 and HCV/FF-4.06 reporters ([10]; titration range tested): neither reporter showed a change in expression
FF-4.06 (NMD reporter) mRNA levels [9]: increased only in the presence of CHX
HPRT mRNA levels [7]: not increased
SC35 mRNA levels relative to DMSO controls [7]: did not significantly change
Translational response of reporter mRNA with polypurine ([AG]10) 5′ leader [8]: conferred CR-1-31B responsiveness

Clamping of eIF4A3 to poly r(AG)8 RNA (ΔmP relative to DMSO) [2]: able to induce clamping
Compound: COc1ccc([C@@]23Oc4cc(OC)cc(OC)c4[C@]2(O)[C@H](O)[C@H](C(=O)N(C)C)[C@H]3c2ccccc2)cc1 [RocA]

Clamping of eIF4A3 to poly r(AG)8 RNA (ΔmP relative to DMSO) [2]: able to induce clamping
Compound: COC(=O)[C@H]1[C@@H](O)[C@@]2(O)c3c(OC)cc(O[C@@H]4O[C@@H]([C@H](O)CO)CO[C@H]4OC)cc3O[C@@]2(c2ccc(OC)cc2)[C@@H]1c1ccccc1 [silvestrol]
